Data published in ChEMBL document CHEMBL1156239, “Synthesis, anticonvulsant and antimicrobial activities of some new 2-acetylnaphthalene derivatives” (Bioorg Med Chem, 2010).
≈ marks a conversion by molar mass, not a printed value. Calls of active or inactive are those of the source. The calls are words filed in the database; no cut-off is given here.

Key:
Rattus norvegicus [1] = assay: Anticonvulsant activity in Sprague-Dawley rat assessed as inhibition of maximal electroshock-induced seizures at 30 mg/kg, ip; format: functional, organism-based; design: dose 30 mg/kg
Mus musculus [2] = assay: Anticonvulsant activity in CF1 mouse assessed as time to peak effect for inhibition of maximal electroshock-induced seizures at 23 mg/kg, ip after 1 hr; format: functional, organism-based; design: dose 23 mg/kg
Mus musculus [3] = assay: Anticonvulsant activity in CF1 mouse assessed as time to peak effect for inhibition of maximal electroshock-induced seizures at 35 mg/kg, ip after 2 hrs; format: functional, organism-based; design: dose 35 mg/kg
Mus musculus [4] = assay: Anticonvulsant activity in CF1 mouse assessed as time to peak effect for inhibition of maximal electroshock-induced seizures at 70 mg/kg, ip; format: functional; settings: route intraperitoneal
Rattus norvegicus [5] = assay: Neurotoxicity in Sprague-Dawley rat assessed as time to peak effect at 50 mg/kg, ip after 2 to 6 hrs by rotarod test; format: toxicity, organism-based; design: dose 50 mg/kg, route intraperitoneal; settings: in vivo
Mus musculus [6] = assay: Anticonvulsant activity in CF1 mouse assessed as time to peak effect for inhibition of maximal electroshock-induced seizures at 70 mg/kg, ip after 4 hrs; format: functional, organism-based; design: dose 70 mg/kg
Mus musculus [7] = assay: Neurotoxicity in CF1 mouse assessed as time to peak effect muscle spasms at 150 mg/kg, ip by rotarod test; format: toxicity, organism-based, Muscle tissue; design: dose 150 mg/kg, route intraperitoneal; settings: in vivo
Mus musculus [8] = assay: Neurotoxicity in CF1 mouse assessed as time to peak effect at 150 mg/kg, ip after 1 to 2 hrs by rotarod test; format: toxicity, organism-based; design: dose 150 mg/kg, route intraperitoneal; settings: in vivo
Rattus norvegicus [9] = assay: Neurotoxicity in Sprague-Dawley rat assessed as time to peak effect at 10 to 30 mg/kg, ip after 0.25 to 4 hrs by rotarod test; format: toxicity, organism-based; design: route intraperitoneal; settings: in vivo
Rattus norvegicus [10] = assay: Anticonvulsant activity in Sprague-Dawley rat assessed as time to peak effect for inhibition of maximal electroshock-induced seizures at 30 mg/kg, ip; format: functional; settings: route intraperitoneal
Rattus norvegicus [11] = assay: Neurotoxicity in Sprague-Dawley rat assessed as time to peak effect at 75 mg/kg, ip by rotarod test; format: toxicity, organism-based; design: dose 75 mg/kg, route intraperitoneal; settings: in vivo
Rattus norvegicus [12] = assay: Anticonvulsant activity in ip dosed Sprague-Dawley rat assessed as inhibition of maximal electroshock-induced seizures after 0.5 hrs; format: functional
Rattus norvegicus [13] = assay: Neurotoxicity in ip dosed Sprague-Dawley rat after 0.5 hrs by rotarod test; format: toxicity, organism-based; settings: in vivo
[14] = Therapeutic index, ratio of TD50 for CF1 mouse to ED50 for CF1 mouse
In short: (§1)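 Ratio of TD50 to ED50, both from ip dosing at the time of peak effect, with groups of at least 8 per dose and Finney probit analysis. […] Toxicity was read by rotarod in mice and by positional sense, gait and stance in rats.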

[15] = Therapeutic index, ratio of TD50 for Sprague-Dawley rat to ED50 for Sprague-Dawley rat; in short: as §1
Staphylococcus aureus = assay: Antibacterial activity against Staphylococcus aureus ATCC 25923 after 24 hrs by broth microdilution method; format: functional; settings: ATCC 25923, 24 h
In short: (§2)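 Broth microdilution in Mueller Hinton broth; compound stocks in DMSO, diluted into test medium. Plates incubated at 35 °C and read visually after 24 h. MIC taken as lowest concentration preventing visible growth. Ampicillin reference.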

Enterococcus faecalis = assay: Antibacterial activity against Enterococcus faecalis ATCC 29212 after 24 hrs by broth microdilution method; format: functional; settings: ATCC 29212, 24 h; in short: as §2
Pseudomonas aeruginosa = assay: Antibacterial activity against Pseudomonas aeruginosa ATCC 27853 after 24 hrs by broth microdilution method; format: functional; settings: ATCC 27853, 24 h; in short: as §2
Pichia kudriavzevii = assay: Antifungal activity against Candida krusei ATCC 6258 after 48 hrs by broth microdilution method; format: functional; settings: ATCC 6258, 48 h
Mus musculus [16] = assay: Anticonvulsant activity in CF1 mouse assessed as inhibition of maximal electroshock-induced seizures at 100 mg/kg, ip after 0.5 hrs; format: functional, organism-based; design: dose 100 mg/kg
In short: (§3)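 Male albino CF#1 mice (18–25.5 g), compound suspended in 0.5% methylcellulose, given ip 0.5 h or 4 h before test. Eyes treated with 0.5% tetracaine HCl in saline; corneal-type MES at 60 Hz, 50 mA for 0.2 s; protection scored as animals protected/tested.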

Mus musculus [17] = assay: Anticonvulsant activity in CF1 mouse assessed as inhibition of maximal electroshock-induced seizures at 300 mg/kg, ip after 0.5 hrs; format: functional, organism-based; design: dose 300 mg/kg; in short: as §3
Mus musculus [18] = assay: Anticonvulsant activity in CF1 mouse assessed as inhibition of maximal electroshock-induced seizures at 30 mg/kg, ip after 4 hrs; format: functional, organism-based; design: dose 30 mg/kg; in short: as §3
Mus musculus [19] = assay: Anticonvulsant activity in CF1 mouse assessed as inhibition of maximal electroshock-induced seizures at 300 mg/kg, ip after 4 hrs; format: functional, organism-based; design: dose 300 mg/kg; in short: as §3
Mus musculus [20] = assay: Neurotoxicity in CF1 mouse at 30 mg/kg, ip after 0.5 hrs by rotarod test; format: toxicity, organism-based; design: dose 30 mg/kg, route intraperitoneal; settings: in vivo
In short: (§4)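 Male albino CF#1 mice (18–25.5 g) dosed ip with compound suspended in 0.5% methylcellulose, 0.5 h or 4 h before testing; neurotoxicity assessed by rotarod, scored as number toxic/number tested.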

Mus musculus [21] = assay: Neurotoxicity in CF1 mouse at 100 mg/kg, ip after 0.5 hrs by rotarod test; format: toxicity, organism-based; design: dose 100 mg/kg, route intraperitoneal; settings: in vivo; in short: as §4
Mus musculus [22] = assay: Neurotoxicity in CF1 mouse assessed as ability to grasp rotarod at 300 mg/kg, ip after 0.5 hrs by rotarod test; format: toxicity, organism-based; design: dose 300 mg/kg, route intraperitoneal; settings: in vivo; in short: as §4
Mus musculus [23] = assay: Neurotoxicity in CF1 mouse assessed as hyperactivity at 300 mg/kg, ip after 0.5 hrs by rotarod test; format: toxicity, organism-based; design: dose 300 mg/kg, route intraperitoneal; settings: in vivo
Mus musculus [24] = assay: Neurotoxicity in CF1 mouse at 30 mg/kg, ip after 4 hrs by rotarod test; format: toxicity, organism-based; design: dose 30 mg/kg, route intraperitoneal; settings: in vivo; in short: as §4
Mus musculus [25] = assay: Neurotoxicity in CF1 mouse at 100 mg/kg, ip after 4 hrs by rotarod test; format: toxicity, organism-based; design: dose 100 mg/kg, route intraperitoneal; settings: in vivo; in short: as §4
Mus musculus [26] = assay: Neurotoxicity in CF1 mouse assessed as ability to grasp rotarod at 300 mg/kg, ip after 4 hrs by rotarod test; format: toxicity, organism-based; design: dose 300 mg/kg, route intraperitoneal; settings: in vivo
In short: (§5)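 Male albino CF#1 mice (18–25.5 g), free access to food and water except during testing, under NINDS Anticonvulsant Screening Program procedures. Compounds were suspended in 0.5% methylcellulose and given ip. Neurotoxicity was scored by rotarod 0.5 h and 4 h after dosing, at screening doses of 30, 100 or 300 mg/kg. Results are reported as affected/tested animals.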

Mus musculus [27] = assay: Neurotoxicity in CF1 mouse assessed as mortality at 300 mg/kg, ip after 4 hrs by rotarod test; format: toxicity, organism-based; design: dose 300 mg/kg, route intraperitoneal; settings: in vivo; in short: as §5
Rattus norvegicus [28] = assay: Anticonvulsant activity in Sprague-Dawley rat assessed as inhibition of maximal electroshock-induced seizures at 30 mg/kg, po after 0.25 hrs; format: functional, organism-based; design: dose 30 mg/kg
In short: (§6)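 Male albino Sprague-Dawley rats (105–130 g) given a single oral 30 mg/kg dose suspended in 0.5% methylcellulose; MES (60 Hz, 150 mA, 0.2 s, tetracaine-anesthetized eyes) at 0.25, 0.5, 1, 2 and 4 h; 4 rats per time point; scored protected/tested.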

Rattus norvegicus [29] = assay: Anticonvulsant activity in Sprague-Dawley rat assessed as inhibition of maximal electroshock-induced seizures at 30 mg/kg, po after 1 hr; format: functional, organism-based; design: dose 30 mg/kg; in short: as §6
Rattus norvegicus [30] = assay: Anticonvulsant activity in Sprague-Dawley rat assessed as inhibition of maximal electroshock-induced seizures at 30 mg/kg, po after 2 hrs; format: functional, organism-based; design: dose 30 mg/kg; in short: as §6
Rattus norvegicus [31] = assay: Neurotoxicity in Sprague-Dawley rat at 30 mg/kg, po after 0.25 hrs by rotarod test; format: toxicity, organism-based; design: dose 30 mg/kg, route oral; settings: in vivo
Rattus norvegicus [32] = assay: Neurotoxicity in Sprague-Dawley rat at 30 mg/kg, po after 0.5 hrs by rotarod test; format: toxicity, organism-based; design: dose 30 mg/kg, route oral; settings: in vivo
Rattus norvegicus [33] = assay: Neurotoxicity in Sprague-Dawley rat at 30 mg/kg, ip after 1 hr by rotarod test; format: toxicity, organism-based; design: dose 30 mg/kg, route intraperitoneal; settings: in vivo
Rattus norvegicus [34] = assay: Neurotoxicity in Sprague-Dawley rat at 30 mg/kg, ip after 2 hrs by rotarod test; format: toxicity, organism-based; design: dose 30 mg/kg, route intraperitoneal; settings: in vivo

CC(C)CC(=O)OC(Cn1ccnc1)c1ccc2ccccc2c1 (stereo not drawn)
inhibition (Rattus norvegicus [1]): Active | Activity (Mus musculus [2]): inactive | Activity (Mus musculus [3]): inactive | Time (Mus musculus [4]): 0.5 h | Activity (Rattus norvegicus [5]): Non-toxic | Activity (Mus musculus [6]): inactive | Time (Mus musculus [7]): 0.25 h | Activity (Mus musculus [8]): Not Active | Activity (Rattus norvegicus [9]): Non-toxic | Time (Rattus norvegicus [10]): 0.5 h | Time (Rattus norvegicus [11]): 0.5 h | ED50 (Rattus norvegicus [12]): 20.4 mg/kg | ED50 (Rattus norvegicus [13]): 56.36 mg/kg | selectivity ratio [14]: 3.22 | selectivity ratio [15]: 2.76 | MIC (Staphylococcus aureus): 8 µg/mL (≈ 24.8 µM) | MIC (Enterococcus faecalis): 64 µg/mL (≈ 199 µM) | MIC (Pseudomonas aeruginosa): > 1020 µg/mL | MIC (Pichia kudriavzevii): 128 µg/mL (≈ 397 µM) | inhibition (Mus musculus [16]): Active | inhibition (Mus musculus [17]): Active | inhibition (Mus musculus [18]): inactive | inhibition (Mus musculus [19]): Active | Activity (Mus musculus [20]): Non-toxic | Activity (Mus musculus [21]): Non-toxic | Activity (Mus musculus [22]): Toxic | Activity (Mus musculus [23]): Toxic | Activity (Mus musculus [24]): Non-toxic | Activity (Mus musculus [25]): Non-toxic | Activity (Mus musculus [26]): Toxic | Activity (Mus musculus [27]): Toxic | inhibition (Rattus norvegicus [28]): inactive | inhibition (Rattus norvegicus [29]): inactive | inhibition (Rattus norvegicus [30]): inactive | Activity (Rattus norvegicus [31]): Non-toxic | Activity (Rattus norvegicus [32]): Non-toxic | Activity (Rattus norvegicus [33]): Non-toxic | Activity (Rattus norvegicus [34]): Non-toxic
